Measurements reported in ChEMBL document CHEMBL1127647, “Synthesis and antiviral activities of 8-alkynyl-, 8-alkenyl-, and 8-alkyl-2'-deoxyadenosine analogues” (1994).
≈ marks a conversion by molar mass, not a printed value.

Assays:
Type in all cases: functional
ESM = assay: Minimum inhibitory concentration to reduce cytopathicity by 50% in morphology of human embryonic skin-muscle cells (ESM)
HEL [1] = assay: Minimum inhibitory concentration required for antiviral activity to reduce Cytomegalovirus (CMV) (Davis) induced cytopathicity in human embryonic lung cells (HEL)
Method in brief: (§1)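 Endpoint is the compound concentration that reduces virus-induced cytopathicity in the host cell monolayer by 50%.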

[2] = test system: Vesicular stomatitis virus; assay: Minimum inhibitory concentration required for antiviral activity to reduce Vesicular stomatitis virus (VSV) induced cytopathicity in human embryonic skin-muscle cells (ESM); method in brief: as §1
HEL [3] = assay: Minimum inhibitory concentration required for antiviral activity to reduce Varicella Zoster virus (VZV) (Oka) induced cytopathicity in human embryonic lung cells (HEL)
HEL [4] = assay: Minimum inhibitory concentration required for antiviral activity to reduce TK Varicella Zoster virus (VZV) (07/1) induced cytopathicity in human embryonic lung cells (HEL)
HEL [5] = assay: Minimum inhibitory concentration required for antiviral activity to reduce Cytomegalovirus (CMV) (AD-169) induced cytopathicity in human embryonic lung cells (HEL); method in brief: as §1
MDCK [6] = assay: Minimum inhibitory concentration to reduce cytopathicity by 50% in morphology of Madin-Darby canine kidney cells (MDCK); conditions: Canis lupus familiaris
HeLa = assay: Minimum inhibitory concentration to reduce cytopathicity by 50% in morphology of human carcinoma cells (HeLa)
Method in brief: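 Cytotoxicity endpoint is the minimum compound concentration that causes a microscopically detectable alteration of normal host cell morphology.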

Vaccinia virus = assay: Minimum inhibitory concentration required for antiviral activity to reduce Vaccinia virus (VV) induced cytopathicity in human embryonic skin-muscle cells (ESM); conditions: Orthopoxvirus vaccinia; method in brief: as §1
MDCK [7] = assay: Minimum inhibitory concentration required for antiviral activity to reduce influenza B virus (Singapore) induced cytopathicity in Madin-Darby canine kidney cells (MDCK); conditions: Canis lupus familiaris; method in brief: as §1
[8] = test system: Respiratory syncytial virus; assay: Minimum inhibitory concentration required for antiviral activity to reduce Respiratory syncytial virus (RSV) (Long) induced cytopathicity in human carcinoma cells (HeLa); method in brief: as §1
MDCK [9] = assay: Minimum inhibitory concentration required for antiviral activity to reduce Influenza A virus (Ishikawa) induced cytopathicity in Madin-Darby canine kidney cells (MDCK); conditions: Canis lupus familiaris; method in brief: as §1
Human alphaherpesvirus 1 = assay: Minimum inhibitory concentration required for antiviral activity to reduce TK-HSV-1 (B2006) induced cytopathicity in human embryonic skin-muscle cells (ESM); method in brief: as §1
HEL [10] = assay: Minimum inhibitory concentration to reduce cytopathicity by 50% in proliferation of human embryonic lung cells (HEL)
Method in brief: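 Host cell toxicity is read as the compound concentration that reduces HEL cell proliferation by 50%.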

Row | Structure (SMILES) | MIC (ESM) [µg/mL] | MIC (HEL [1]) [µg/mL] | MIC [2] [µg/mL] | MIC (HEL [3]) [µg/mL] | MIC (HEL [4]) [µg/mL] | MIC (HEL [5]) [µg/mL] | MIC (MDCK [6]) [µg/mL] | MIC (HeLa) [µg/mL] | MIC (Vaccinia virus) [µg/mL] | MIC (MDCK [7]) [µg/mL] | MIC [8] [µg/mL] | MIC (MDCK [9]) [µg/mL] | MIC (Human alphaherpesvirus 1) [µg/mL] | MIC (HEL [10]) [µg/mL]
1 | CCCCCC#Cc1nc2c(N)ncnc2n1[C@H]1C[C@H](O)[C@@H](CO)O1 | > 200 | 7 (≈ 20.3 µM) | 20 (≈ 57.9 µM) | 15 (≈ 43.4 µM) | 8 (≈ 23.2 µM) | 2 (≈ 5.79 µM) | 100 (≈ 290 µM) | 100 (≈ 290 µM) | 7 (≈ 20.3 µM) | 100 (≈ 290 µM) | 30 (≈ 86.9 µM) | > 100 | > 100 | 6 (≈ 17.4 µM)
2 | CCCC#Cc1nc2c(N)ncnc2n1[C@H]1C[C@H](O)[C@@H](CO)O1 | 400 (≈ 1260 µM) | 10 (≈ 31.5 µM) | 70 (≈ 221 µM) | 40 (≈ 126 µM) | 20 (≈ 63 µM) | 10 (≈ 31.5 µM) | 100 (≈ 315 µM) | 100 (≈ 315 µM) | 150 (≈ 473 µM) | > 100 | > 100 | 30 (≈ 94.5 µM) | 100 (≈ 315 µM) | 10 (≈ 31.5 µM)
3 | CC#Cc1nc2c(N)ncnc2n1[C@H]1C[C@H](O)[C@@H](CO)O1 | > 400 | 20 (≈ 69.1 µM) | 150 (≈ 519 µM) | 40 (≈ 138 µM) | 40 (≈ 138 µM) | 20 (≈ 69.1 µM) | > 200 | > 200 | 300 (≈ 1040 µM) | > 200 | > 200 | > 200 | 150 (≈ 519 µM) | 40 (≈ 138 µM)
4 | C#Cc1nc2c(N)ncnc2n1[C@H]1C[C@H](O)[C@@H](CO)O1 | 10 (≈ 36.3 µM) | 4 (≈ 14.5 µM) | > 4 | 7 (≈ 25.4 µM) | 4 (≈ 14.5 µM) | 2 (≈ 7.27 µM) | 20 (≈ 72.7 µM) | 4 (≈ 14.5 µM) | > 4 | > 20 | > 4 | > 20 | > 4 | 2 (≈ 7.27 µM)
5 | CCCc1nc2c(N)ncnc2n1[C@H]1C[C@H](O)[C@@H](CO)O1 | > 400 | 20 (≈ 68.2 µM) | 400 (≈ 1360 µM) | 20 (≈ 68.2 µM) | 7 (≈ 23.9 µM) | 20 (≈ 68.2 µM) | > 200 | > 200 | 70 (≈ 239 µM) | > 200 | > 200 | > 200 | > 300 | 170 (≈ 580 µM)
6 | NC(=O)c1ncn([C@@H]2O[C@H](CO)[C@@H](O)[C@H]2O)n1 [RIBAVIRIN] | > 400 | – | > 400 | – | – | – | – | – | 70 (≈ 287 µM) | – | – | – | > 300 | –
7 | CCCCCCCc1nc2c(N)ncnc2n1[C@H]1C[C@H](O)[C@@H](CO)O1 | > 100 | 4 (≈ 11.4 µM) | > 40 | 10 (≈ 28.6 µM) | 6 (≈ 17.2 µM) | 4 (≈ 11.4 µM) | 100 (≈ 286 µM) | 100 (≈ 286 µM) | 20 (≈ 57.2 µM) | > 100 | 20 (≈ 57.2 µM) | 20 (≈ 57.2 µM) | > 40 | 13 (≈ 37.2 µM)
8 | O=c1[nH]c(=O)n([C@H]2C[C@H](O)[C@@H](CO)O2)cc1/C=C/Br [BRIVUDINE] | > 400 | 70 (≈ 210 µM) | > 400 | 0.004 (≈ 0.012 µM) | > 10 | 70 (≈ 210 µM) | – | – | 2 (≈ 6 µM) | – | – | – | > 200 | > 200
9 | CCCCC/C=C\c1nc2c(N)ncnc2n1[C@H]1C[C@H](O)[C@@H](CO)O1 | > 100 | 20 (≈ 57.6 µM) | > 40 | 15 (≈ 43.2 µM) | 10 (≈ 28.8 µM) | 30 (≈ 86.4 µM) | 100 (≈ 288 µM) | 100 (≈ 288 µM) | 20 (≈ 57.6 µM) | > 100 | 14 (≈ 40.3 µM) | 12 (≈ 34.5 µM) | > 40 | 20 (≈ 57.6 µM)
10 | Nc1nc2c(ncn2COCCO)c(=O)[nH]1 [ACYCLOVIR] | > 400 | 50 (≈ 222 µM) | > 400 | – | – | 35 (≈ 155 µM) | – | – | > 400 | – | – | – | 100 (≈ 444 µM) | > 200
11 | Nc1ncnc2c1ncn2[C@H]1C[C@H](O)[C@@H](CO)O1 [DEOXYADENOSINE] | > 400 | > 100 | > 400 | > 100 | > 100 | > 100 | > 200 | 200 (≈ 796 µM) | > 400 | > 200 | 20 (≈ 79.6 µM) | > 200 | > 400 | –
12 | CCc1nc2c(N)ncnc2n1[C@H]1C[C@H](O)[C@@H](CO)O1 | > 400 | 70 (≈ 251 µM) | > 400 | > 100 | 55 (≈ 197 µM) | 70 (≈ 251 µM) | > 200 | > 200 | > 400 | > 200 | > 200 | > 200 | 300 (≈ 1070 µM) | > 200
13 | CCCCCc1nc2c(N)ncnc2n1[C@H]1C[C@H](O)[C@@H](CO)O1 | > 200 | 10 (≈ 31.1 µM) | 70 (≈ 218 µM) | 20 (≈ 62.2 µM) | 20 (≈ 62.2 µM) | 10 (≈ 31.1 µM) | 100 (≈ 311 µM) | 100 (≈ 311 µM) | 150 (≈ 467 µM) | > 100 | > 100 | > 100 | > 100 | 30 (≈ 93.3 µM)
14 | C/C=C\c1nc2c(N)ncnc2n1[C@H]1C[C@H](O)[C@@H](CO)O1 | ≥ 100 | > 50 | > 100 | > 50 | > 50 | > 50 | > 200 | > 200 | > 100 | > 200 | > 200 | > 200 | > 100 | > 50
15 | CCC/C=C\c1nc2c(N)ncnc2n1[C@H]1C[C@H](O)[C@@H](CO)O1 | ≥ 200 | > 50 | > 100 | > 50 | > 50 | > 50 | > 200 | > 200 | > 100 | > 200 | 100 (≈ 313 µM) | > 200 | > 100 | 40 (≈ 125 µM)
